Assay results published in publication PMC2217204 (The Journal of General Physiology, 2000).
Like-named read-outs stand apart in the source and are kept apart here.

Experiments:
KACh channel [1] = target: T1, KACh channel (Rattus norvegicus, UniProt P48548+P63251); type: cell-based; conditions: for inhibition of ATP-dependent gating, extracellular application: 5 μM in the pipette solution (extracellular), after 5 min, n = 4 each; for Hill coefficient of inhibition: ATP-modified KACh channels, inside-out
T1 sequence (P63251 1-501): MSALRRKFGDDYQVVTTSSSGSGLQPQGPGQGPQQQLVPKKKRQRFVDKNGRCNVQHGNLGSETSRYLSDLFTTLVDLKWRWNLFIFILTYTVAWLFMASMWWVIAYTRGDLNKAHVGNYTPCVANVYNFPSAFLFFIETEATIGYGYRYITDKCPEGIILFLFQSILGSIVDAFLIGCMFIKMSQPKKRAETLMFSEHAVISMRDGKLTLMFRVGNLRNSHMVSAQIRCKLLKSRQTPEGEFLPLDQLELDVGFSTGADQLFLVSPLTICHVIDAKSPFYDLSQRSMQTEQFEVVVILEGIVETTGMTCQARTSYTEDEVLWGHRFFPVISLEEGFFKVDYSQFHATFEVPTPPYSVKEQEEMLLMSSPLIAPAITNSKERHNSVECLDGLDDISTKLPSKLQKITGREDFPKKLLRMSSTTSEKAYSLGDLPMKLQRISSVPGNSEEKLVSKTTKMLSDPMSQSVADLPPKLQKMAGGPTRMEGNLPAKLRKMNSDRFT
T1 sequence (P48548 1-419): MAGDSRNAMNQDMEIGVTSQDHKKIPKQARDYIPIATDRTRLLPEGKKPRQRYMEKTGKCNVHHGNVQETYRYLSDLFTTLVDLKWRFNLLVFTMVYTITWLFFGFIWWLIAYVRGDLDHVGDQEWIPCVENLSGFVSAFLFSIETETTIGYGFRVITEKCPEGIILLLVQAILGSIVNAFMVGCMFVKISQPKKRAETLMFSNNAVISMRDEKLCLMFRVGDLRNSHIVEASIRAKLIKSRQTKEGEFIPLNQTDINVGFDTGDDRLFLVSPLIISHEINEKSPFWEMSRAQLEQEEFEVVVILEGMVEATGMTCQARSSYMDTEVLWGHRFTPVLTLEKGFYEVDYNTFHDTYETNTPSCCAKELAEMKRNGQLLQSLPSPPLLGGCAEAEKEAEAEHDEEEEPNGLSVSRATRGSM

KACh channel [2] = target: T1, KACh channel; assay: βγ-activated KACh channels, atrial inside-out patches; type: cell-based
Procedure, shortened: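 Atrial inside-out patches at −60 mV in 140 mM KCl, pH 7.2, 24–26°C. Channels were activated by purified bovine βγ subunit applied to the cytoplasmic face. Linoleic or arachidonic acid (2 μM, sonicated into bath solution) was applied first, then 4 mM ATP was added. nPo was compared before and after ATP.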

GIRK1/4 = assay: ATP-dependent gating of GIRK1/4 expressed in Xenopus oocytes, βγ-activated; type: cell-based; conditions: βγ 50 nM
Procedure, shortened: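 Xenopus oocytes injected with GIRK1 and GIRK4 cRNA (~0.5 ng/nl) and kept ~2 d at 19°C in Barth's solution. Vitelline membrane was removed before patching. Inside-out patches in 140 mM KCl, pH 7.2. Channel activity and open-time kinetics were assessed with ATP and fatty acid on the cytoplasmic side.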

K1 channel = assay: ATP-activated background K1 channel, atrial inside-out patches; type: cell-based, rat
KATP channel = KATP channel (Rattus norvegicus, UniProt P70673); assay: KATP channel, inside-out patches from adult rat ventricular cells; type: cell-based
Procedure, shortened: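 KATP channels that appeared on forming inside-out patches were tested with 5 μM arachidonic acid on the cytoplasmic side. In some patches channels were first allowed to run down, then briefly exposed to 3 mM ATP to reactivate them before fatty acid was applied. Recordings were at 24–26°C; 2 μM was also tested (n = 3).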

KACh channel [3] = target: T1, KACh channel; type: cell-based; conditions: 2 μM fatty acid applied with 30 μM PIP2
[4] = target: T2, KACh channels in hippocampal pyramidal neurons (Rattus norvegicus, UniProt P48550+P63251); assay: ATP-dependent gating of KACh channel in hippocampal neurons, 5-HT as agonist; type: cell-based; conditions: 2 μM with 100 μM GTP and 4 mM ATP, 10 μM 5-HT in pipette
T2 sequence (P63251 1-501): T1 sequence (P63251 1-501)
T2 sequence (P48550 1-425): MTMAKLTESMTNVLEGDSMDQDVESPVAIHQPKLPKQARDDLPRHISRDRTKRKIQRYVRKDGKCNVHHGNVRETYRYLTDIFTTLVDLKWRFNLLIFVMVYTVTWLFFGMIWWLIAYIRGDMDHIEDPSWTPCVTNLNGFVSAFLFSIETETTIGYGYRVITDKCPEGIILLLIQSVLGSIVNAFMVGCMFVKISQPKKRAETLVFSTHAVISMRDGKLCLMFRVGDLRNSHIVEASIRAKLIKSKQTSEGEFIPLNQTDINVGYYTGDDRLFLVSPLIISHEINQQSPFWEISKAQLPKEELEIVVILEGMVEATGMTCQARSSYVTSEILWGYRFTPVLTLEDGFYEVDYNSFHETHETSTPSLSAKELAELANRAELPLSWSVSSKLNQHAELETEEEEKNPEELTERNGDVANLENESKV
Procedure, shortened: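 Pyramidal neurons from the CA3 region of adult rat hippocampus. Slices ~500 μm thick were digested in 0.33 mg/ml trypsin at 30°C, then in DNase I, triturated, and settled onto coverslips. Inside-out patches were activated by 100 μM GTP, then 4 mM ATP was added. Open states were assessed from duration histograms and kinetic-scheme fits with one or two open states.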

[5] = K 1/2 (effect on ATP-dependent gating of KACh channel), atrial inside-out patches, 100 μM GTP and 4 mM ATP, lipid 0.1, 1, 3, 10 and 30 μM, n = 3 each

Sequence of KATP channel (P70673 whole entry): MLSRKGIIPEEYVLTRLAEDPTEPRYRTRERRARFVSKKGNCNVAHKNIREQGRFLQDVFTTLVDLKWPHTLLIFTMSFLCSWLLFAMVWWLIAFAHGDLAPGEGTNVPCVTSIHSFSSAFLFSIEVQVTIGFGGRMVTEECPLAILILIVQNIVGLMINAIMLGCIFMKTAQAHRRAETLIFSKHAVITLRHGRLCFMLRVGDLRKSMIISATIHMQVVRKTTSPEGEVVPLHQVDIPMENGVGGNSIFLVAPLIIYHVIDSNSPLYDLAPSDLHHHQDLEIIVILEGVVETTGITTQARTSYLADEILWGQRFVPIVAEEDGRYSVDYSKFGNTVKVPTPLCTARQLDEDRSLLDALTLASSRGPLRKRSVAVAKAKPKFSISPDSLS
Sequence of KATP channel (Q63563 whole entry partner): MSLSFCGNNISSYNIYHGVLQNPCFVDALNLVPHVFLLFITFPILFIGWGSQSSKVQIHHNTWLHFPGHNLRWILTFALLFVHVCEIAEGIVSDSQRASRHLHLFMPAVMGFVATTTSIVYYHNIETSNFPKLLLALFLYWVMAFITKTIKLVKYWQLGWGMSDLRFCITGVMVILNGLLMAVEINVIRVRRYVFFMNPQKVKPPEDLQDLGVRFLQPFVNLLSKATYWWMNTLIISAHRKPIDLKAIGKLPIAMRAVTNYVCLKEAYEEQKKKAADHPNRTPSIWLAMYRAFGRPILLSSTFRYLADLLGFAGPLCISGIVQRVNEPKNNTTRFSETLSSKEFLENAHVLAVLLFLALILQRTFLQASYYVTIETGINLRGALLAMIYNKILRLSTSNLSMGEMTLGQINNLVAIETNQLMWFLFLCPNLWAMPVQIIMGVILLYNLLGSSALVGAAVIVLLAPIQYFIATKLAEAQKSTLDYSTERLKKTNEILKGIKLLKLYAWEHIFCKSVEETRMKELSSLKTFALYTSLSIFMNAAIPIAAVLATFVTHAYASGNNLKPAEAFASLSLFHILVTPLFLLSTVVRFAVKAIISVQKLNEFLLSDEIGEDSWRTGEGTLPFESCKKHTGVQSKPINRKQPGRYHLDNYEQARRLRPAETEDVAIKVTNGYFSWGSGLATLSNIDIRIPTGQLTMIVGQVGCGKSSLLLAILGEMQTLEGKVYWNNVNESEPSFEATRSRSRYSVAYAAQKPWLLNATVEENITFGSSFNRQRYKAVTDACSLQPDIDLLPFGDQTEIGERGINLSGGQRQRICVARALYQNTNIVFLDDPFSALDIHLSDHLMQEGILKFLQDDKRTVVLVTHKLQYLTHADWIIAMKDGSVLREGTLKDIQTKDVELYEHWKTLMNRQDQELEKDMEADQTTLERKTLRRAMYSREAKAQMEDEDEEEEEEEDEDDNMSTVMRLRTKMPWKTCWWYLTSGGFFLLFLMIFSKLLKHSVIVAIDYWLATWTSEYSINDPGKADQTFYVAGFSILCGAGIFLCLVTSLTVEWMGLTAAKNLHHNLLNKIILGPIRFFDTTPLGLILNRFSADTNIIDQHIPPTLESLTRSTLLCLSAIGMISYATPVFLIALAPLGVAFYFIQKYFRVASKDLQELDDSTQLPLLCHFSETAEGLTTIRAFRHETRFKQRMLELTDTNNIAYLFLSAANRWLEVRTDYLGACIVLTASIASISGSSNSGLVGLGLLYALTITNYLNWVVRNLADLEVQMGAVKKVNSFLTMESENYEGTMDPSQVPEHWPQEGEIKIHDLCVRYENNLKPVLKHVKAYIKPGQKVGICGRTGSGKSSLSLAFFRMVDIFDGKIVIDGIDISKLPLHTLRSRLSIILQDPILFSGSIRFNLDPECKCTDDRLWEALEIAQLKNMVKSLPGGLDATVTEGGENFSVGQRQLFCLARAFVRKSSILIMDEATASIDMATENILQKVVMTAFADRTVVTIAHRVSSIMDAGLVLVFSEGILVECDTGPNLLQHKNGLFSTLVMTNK

KACh open time constant after fatty acid (KACh channel [1]; 2 μM AA with GTP and 4 mM ATP, atrial patch also containing K1 channel) [ms] | inhibition of ATP-dependent gating, extracellular application (KACh channel [1]) | Hill coefficient of inhibition (KACh channel [1]) | IC50 (KACh channel [1]; [5]) [nM] | voltage dependence of the effect (KACh channel [1]; channel activity at different membrane potentials (Fig. 10 B)) | IC50 (KACh channel [2]) [nM] | KATP channel inhibition in the presence of PIP2 (KATP channel; 5 μM AA with PIP2 present, listed as AA) | inhibition of KATP channels reactivated by ATP after rundown (KATP channel; brief exposure to 3 mM ATP, n = 4, listed as AA) | inhibition at 2 µM (KATP channel; read-out: inhibition of KATP channel activity) [%] | IC50 (KACh channel [1]; K 1/2 for inhibition, pipette solution 70 mM K+, n = 3) [nM] | IC50 (KACh channel [1]; K 1/2 for inhibition, pipette solution 140 mM K+, n = 3) [nM] | IC50 (KACh channel [1]; K 1/2 for inhibition, pipette solution 210 mM K+, n = 3) [nM] | increase in channel activity on further addition of 4 mM ATP (KACh channel [2]; βγ-activated channels exposed to 2 μM fatty acid first, n = 5) [fold] | effect on PIP2-dependent gating of KACh channel (KACh channel [3]) | open time constant (one open state) [4] [ms] | inhibition of KATP channel activity (KATP channel; 5 μM, during channel rundown) | SMILES | effect on ATP-induced changes in GIRK1/4 channel kinetics (GIRK1/4) | effect on K1 channel (K1 channel; 2 or 5 μM AA, ATP-activated, n = 3 each, listed as AA) | influence on K1 channel kinetics (K1 channel; linoleic acid 2 μM (n = 3), cytosolic fraction 5 mg protein/ml (n = 2), lipid fraction (n = 2))
1.0 ± 0.1 | did not inhibit | ~2 | 1700 ± 200 | voltage-insensitive | 1500 | ineffective | quick inhibition | 62 ± 12 |  |  |  |  |  |  |  | CCCCC/C=C\C/C=C\C/C=C\C/C=C\CCCC(=O)O [Arachidonic acid [20:4 (n-6)], Arachidonic acid] | blocked | no effect | 
 | did not inhibit | ~2 | 1200 ± 200 |  |  |  |  |  | 1600 ± 400 | 1500 ± 300 | 1700 ± 400 | 1.3 ± 0.1 | inhibited | 1.0 ± 0.1 | near maximal inhibition | CCCCC/C=C\C/C=C\CCCCCCCC(=O)O [Linoleic acid [18:2 (n-6)], Linoleic acid] |  |  | failed to significantly influence
